The results in this text go back to PubChem BioAssay.

Test [1] in a line: inhibitors of TNFa-induced NFkB p65 translocation, primary screen, imaging, HUVEC, MLSMR starter and 10KST1 sets (AID 438).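 For inhibition: signal is the nuclear over cytoplasmic p65 intensity ratio per well.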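 Note: compound added about 3h40 before a 20 min TNFalpha stimulation.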 Conditions: HUVEC TNFa-induced p65 nuclear translocation; cell count: measured here: nuclei count (cytotoxicity indicator), at 2.08 µM; inhibition: at 2 µM, stronger effect = higher value, 0% TNFa-plus-vehicle, 100% no-TNFa wells.
Test [2] is described as follows: inhibitors of mutant huntingtin aggregation, primary screen, imaging, exon1htt(103Q)mCFP cells, high-content imaging (AID 483;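 active = visual image review flags a hit and inhibition of aggregation exceeds 20%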;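 note: compound exposure lasted 3 days before fixation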;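 for nuclei count: percent of the per-plate median nuclei count of sample wells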). Conditions: exon1htt(103Q)mCFP cell line, aggregate imaging, at 2 µM; inhibition of aggregation: stronger effect = higher value; nuclei count: measured here: cell count, toxicity.
Test [3] in a line: inhibitors of E-selectin induction by TNFa, primary screen, imaging, HUVEC, immunofluorescence, MLSMR starter and 10KST1 sets (AID 487;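 active = visually confirmed hit in the image check and inhibition above 20%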;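 for inhibition: signal is fraction of cell area covered by stained E-selectin grains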;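 for nuclei count: 100% = median nuclei count of all wells on the same plate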). Conditions: HUVEC TNFalpha-induced E-selectin immunofluorescence imaging, at 2 µM; inhibition: stronger effect = higher value; nuclei count: measured here: cell number, toxicity.
Test [4] concerns the target Voltage-gated potassium channel subunit beta-2 (Rattus norvegicus) (UniProt P62483). Nature of the test: KvBeta enzyme negative modulators, primary screen, biochemical, NADPH fluorescence (AID 622;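 active = fluorescence slope higher than the sample average by over 3 SD, cut at about -0.22 in these data, passing the limit was not always enough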;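 note: slope of raw intensity against log time taken from 70 to 1610 s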). Conditions: recombinant KvBeta, 4-cyanobenzaldehyde reduction, at 10 µM, stronger effect = higher value.
Test [5] has the same target. Nature of the test: KvBeta positive modulators, primary screen, biochemical, NADPH fluorescence (AID 623;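 active = NADPH fluorescence slope more negative than the mean of all samples by about 3 SD, 99.7% confidence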;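 note: fluorescence intensity change per second fitted from 20 to 320 s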). Conditions: Recombinant KvBeta, NADPH fluorescence decrease slope, 10 min; at 10 µM; stronger effect = lower value.
In test [6] the target is Alpha-2C adrenergic receptor (Homo sapiens) (UniProt P18825). The test can be described thus: modulators of alpha2C/GIRK thallium flux, primary screen, cell-based, HEK293 alpha2C/GIRK1/2 (AID 624;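 active = fluorescence slope after compound addition differing from the mean of all screened samples at 99.7% confidence, in either direction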;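 note: slope of fluorescence ratio to pre-addition baseline per second over 15 to 24 s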). Conditions: thallium flux BTC fluorescence, at 10 µM, actives lie on both sides.
Chain of Alpha-2C adrenergic receptor (Homo sapiens) (P18825 whole entry, looked up): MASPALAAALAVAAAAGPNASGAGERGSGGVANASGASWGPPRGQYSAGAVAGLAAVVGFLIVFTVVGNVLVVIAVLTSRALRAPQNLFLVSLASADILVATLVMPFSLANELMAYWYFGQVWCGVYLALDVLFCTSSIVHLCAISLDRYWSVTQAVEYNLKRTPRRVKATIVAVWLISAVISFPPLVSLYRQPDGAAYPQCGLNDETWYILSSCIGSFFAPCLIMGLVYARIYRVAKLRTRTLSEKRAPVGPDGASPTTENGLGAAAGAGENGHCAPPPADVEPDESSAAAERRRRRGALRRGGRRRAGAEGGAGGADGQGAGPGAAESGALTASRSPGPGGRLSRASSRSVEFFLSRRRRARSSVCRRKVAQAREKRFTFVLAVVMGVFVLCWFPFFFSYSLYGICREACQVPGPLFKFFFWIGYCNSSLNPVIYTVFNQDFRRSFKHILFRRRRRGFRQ
Test [7] in a line: inhibitors of larval lipid processing in zebrafish, primary screen, whole organism, PED6 fluorescence, gall bladder and intestine (AID 686;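 active = a full or partial loss of lipid-probe fluorescence in the fish gall bladder, intestine or both, judged by eye; inactive = no fluorescence loss, or compound toxic to the fish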;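 note: larvae 5 to 7 days old with five fish per well; signal comes from phospholipase A2 cleavage of quenched PED6 carried via bile; overnight exposure to compound and PED6 before scoring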). Conditions: Zebrafish larvae PED6 lipid processing, fluorescence scoring; screened at 20 µM (by protocol). Put shortly: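 Also added: quenched phospholipase substrate PED6, 100 nM final, ingested by larvae; System: zebrafish larvae, 5-7 d; Quantity: 5 larvae per well; Compound: 20 µM single dose; Schedule: overnight compound and PED6 incubation; Read-out: visual per-well fluorescence inhibition score; Measured by: By-eye fluorescence microscopy; Medium: E3.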

Test [8] is described as follows: inhibitors of Sendai virus-induced IRF3 signaling, primary screen, TLR/RLR signaling modifier project, cell-based, Sendai virus stimulus, luciferase, 10K MLSCN set (AID 602276;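 active = inhibition at or above 50% at 10 µM; inactive = inhibition below 50%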;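 note: firefly luciferase from ISG56 promoter only with Renilla not read in this screen; 0% = Sendai virus plus DMSO and 100% = medium plus DMSO without virus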). Conditions: HEK293 RL24 IRF3 luciferase reporter, at 10 µM, stronger effect = higher value. On the technique in general: Reporter assays use an easily measured gene product as a stand-in for the process of interest.

Test [9] can be described thus: inhibitors of poly I:C-induced TLR3 signaling, primary screen, cell-based, poly I:C stimulus, luciferase, 10K MLSCN set (AID 602277;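 active = inhibition of the reporter signal at or above 50%; inactive = inhibition below 50%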). Conditions: HEK293-TLR3 RL24 IRF3 luciferase reporter, at 10 µM, stronger effect = higher value.

Active and inactive are the calls of the source.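 Rule for the calls, unless noted: active = inhibition above 20% together with a positive visual image hit; inconclusive = visual image hit but inhibition not above 20%; inactive = no visual image hit.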

Chain of Voltage-gated potassium channel subunit beta-2 (Rattus norvegicus) (P62483 whole entry, looked up): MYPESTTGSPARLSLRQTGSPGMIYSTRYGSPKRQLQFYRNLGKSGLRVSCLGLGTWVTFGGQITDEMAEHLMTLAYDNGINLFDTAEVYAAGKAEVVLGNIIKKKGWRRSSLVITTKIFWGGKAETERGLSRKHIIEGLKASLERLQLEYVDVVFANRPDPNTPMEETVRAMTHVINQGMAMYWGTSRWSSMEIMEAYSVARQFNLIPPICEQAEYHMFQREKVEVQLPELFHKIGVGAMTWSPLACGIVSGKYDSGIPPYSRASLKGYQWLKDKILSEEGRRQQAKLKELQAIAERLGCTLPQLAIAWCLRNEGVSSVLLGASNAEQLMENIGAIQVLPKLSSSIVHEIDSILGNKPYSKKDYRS

The inhibition is the change of the read-out against control, counted positive when it falls. `O=C(CSc1nnc(Cc2ccccc2)n1-c1cccc(Cl)c1)N1CCOCC1`: the cell count in test [1] stood at 352. Moreover, the inhibition in test [1] is 10.5% (inactive); in test [3], -207% (inactive); in test [8] it was -1.07% (inactive); in test [9] it was 9.14% (inactive). Further, in test [2], the inhibition of aggregation was -18.8% (inactive). The figures for the nuclei count in [2] and in [3] were 85.8% and 119%, respectively. The fluorescence slope in [4] was -0.4 (inactive). Further, the NADPH fluorescence slope in [5] was -4.5e-05 (inactive). Besides, the slope in [6] was 0.00585 (inactive). Also, in test [7], the result was inactive.
With `COc1ccc(OC)c(NC(=O)C23CCC(C)(C(=O)C2)C3(C)C)c1` (stereo unspecified), the cell count in [1] is 512. The inhibition in [1] is -4.8% (inactive); in [3] it was -103% (inactive); in test [8], 12.9% (inactive); in test [9], 26.7% (inactive). For the same molecule, in test [2], the inhibition of aggregation is 4.8% (inactive). Moreover, the values for the nuclei count in [2] and in [3] were 98.5% and 125%, respectively. In [4], the fluorescence slope was -0.455 (inactive). For the same molecule, in [5], the NADPH fluorescence slope was -0.00015 (inactive). The slope in test [6] is 0.00548 (inactive). Moreover, in test [7], the molecule was called inactive.
Regarding `Cc1cccc(-n2ncc3c(NCc4cccs4)ncnc32)c1`, the cell count in test [1] turned out to be 667. Moreover, the inhibition in [1] is 6.7% (inactive); in test [3], -119% (inactive); in test [8], -36.3% (inactive); in test [9], -95% (inactive). Moreover, the inhibition of aggregation in test [2] was 0.1% (inactive). Moreover, the values for the nuclei count in test [2] and in test [3] were 99.5% and 108%, respectively. In addition, the fluorescence slope in test [4] was -0.458 (inactive). Besides, in [5], the NADPH fluorescence slope is -2.6e-05 (inactive). Further, in [6], the slope is 0.00473 (inactive). For the same molecule, in test [7], the result was inactive.
On to `CN(C)C(CNC(=O)Nc1cccc(Cl)c1)c1cccnc1` (stereo unspecified), for which, in test [1], the cell count is 298. The inhibition in test [1] is -5.5% (inactive); in test [3] it was -40.7% (inactive); in [8], 18.9% (inactive); in test [9], 26.3% (inactive). Besides, the inhibition of aggregation in [2] is 1.1% (inactive). Moreover, the nuclei count was 67.5% in [2] and 115% in test [3]. In addition, the fluorescence slope in test [4] is -0.427 (inactive). Also, in test [5], the NADPH fluorescence slope was -5.1e-06 (inactive). The slope in test [6] is 0.00889 (active). The molecule was called inactive in test [7].
With `CCOC(=O)C1CCCN(C(=O)Cc2ccc(OC)c(OC)c2)C1` (stereo unspecified), the cell count in [1] was 705. Besides, the inhibition in [1] is 2.6% (inactive); in [3] it was -124% (inactive); in test [8] it was 18.6% (inactive); in test [9], 17.7% (inactive). Further, in test [2], the inhibition of aggregation was 2.1% (inactive). Besides, the values for the nuclei count in test [2] and in [3] were 100% and 104%, respectively. Besides, in [4], the fluorescence slope is -0.443 (inactive). Further, the NADPH fluorescence slope in test [5] was -4.9e-05 (inactive). Besides, the slope in test [6] was 0.00479 (inactive). Moreover, in test [7], the result was inactive.
Regarding `COCCn1nnnc1SCC(=O)N1CCCCC1`, the cell count in [1] was found to be 344. Also, the inhibition was 1.6% (inactive) in test [1], 6.2% (inactive) in [3], 17.3% (inactive) in test [8] and 14% (inactive) in test [9]. The inhibition of aggregation in test [2] is 4.1% (inactive). Moreover, the figures for the nuclei count in [2] and in [3] were 102% and 121%, respectively. In [4], the fluorescence slope was -0.49 (inactive). Also, the NADPH fluorescence slope in test [5] was -9.6e-06 (inactive). Further, in [6], the slope was 0.00458 (inactive). The result in test [7] was inactive.
Turning to `Cc1ccc(Nc2nc(N)nc(CN3CCN(Cc4ccc5c(c4)OCO5)CC3)n2)cc1`, the cell count in test [1] was found to be 385. For the same molecule, the inhibition in [1] is 4.6% (inactive); in test [3], -82.2% (inactive); in test [8], 1.9% (inactive); in [9], 7.26% (inactive). In test [2], the inhibition of aggregation was 54.3% (active). Moreover, the nuclei count was 91.6% in [2] and 102% in test [3]. Besides, the fluorescence slope in [4] is -0.367 (inactive). Besides, in [5], the NADPH fluorescence slope is -4.6e-05 (inactive). Besides, the slope in test [6] is 0.00487 (inactive). In addition, the molecule was classed as inactive in test [7].
Turning to `CC(=O)/C(C[N+]1(C)CCCCC1)=N\O`, the cell count in test [1] amounted to 566. For the same molecule, the inhibition in test [1] was 12.1% (inactive); in test [3] it was 26.6% (inactive); in [8], 8.76% (inactive); in [9], 13.4% (inactive). Further, the inhibition of aggregation in test [2] was 17.4% (inactive). For the same molecule, the nuclei count in test [2] and in test [3] was 107% throughout. Moreover, in test [4], the fluorescence slope is -0.403 (inactive). Also, in [5], the NADPH fluorescence slope was -5.2e-05 (inactive). For the same molecule, in [6], the slope was 0.00495 (inactive). Also, the call in test [7] was inactive.
Regarding `CC(=O)Nc1ccc(NC(=O)Cn2cnc3c(cnn3C(C)(C)C)c2=O)cc1`, in [1], the cell count was 586. Also, the inhibition in test [1] is -3.3% (inactive); in [3], 0.5% (inactive); in test [8] it was 2.03% (inactive); in test [9], 2.5% (inactive). Moreover, the inhibition of aggregation in [2] is 8.4% (inactive). In addition, the nuclei count in test [2] stood at 104%; in test [3], 111%. Moreover, the fluorescence slope in [4] was -0.37 (inactive). Further, in test [5], the NADPH fluorescence slope was -4e-05 (inactive). The slope in test [6] is 0.00604 (inactive). In addition, the outcome in test [7] was inactive.
For the molecule `O=C(O)CCc1ccc(-c2cccs2)n1NC(=O)c1ccccc1Br`, in [1], the cell count was 338. The inhibition is -5.2% (inactive) in test [1], -46.9% (inactive) in test [3], 19.5% (inactive) in test [8] and 14.2% (inactive) in test [9]. For the same molecule, the inhibition of aggregation in [2] was 2.7% (inactive). Moreover, the nuclei count in test [2] was 94.1%; in [3], 115%. In [4], the fluorescence slope was -0.416 (inactive). In addition, the NADPH fluorescence slope in test [5] was -5.2e-05 (inactive). For the same molecule, the slope in test [6] is 0.0044 (inactive). The result in test [7] was inactive.
Take `CC1(C)CC2CC(C)(CN2S(=O)(=O)c2ccc(N)cc2)C1` (stereo unspecified): the cell count in test [1] amounted to 613. Also, the inhibition in test [1] was -9.2% (inactive); in [3], 65.6% (inactive); in test [8], 10.2% (inactive); in test [9] it was 18.5% (inactive). Moreover, the inhibition of aggregation in test [2] was 30.3% (inactive). Further, the nuclei count in test [2] is 79.8%; in test [3] it was 60.2%. Also, the fluorescence slope in [4] was -0.374 (inactive). Also, the NADPH fluorescence slope in test [5] was -6.2e-05 (inactive). Also, in test [6], the slope was 0.00585 (inactive). Also, the call in test [7] was inactive.
On to `COc1ccccc1OCc1ccc(C(=O)N2CCN(C(=O)c3ccco3)CC2)cc1`, for which the cell count in [1] was 502. Also, the inhibition in test [1] was -32.6% (inactive); in test [3] it was -92.1% (inactive); in test [8] it was 1.91% (inactive); in test [9] it was 18% (inactive). Also, in [2], the inhibition of aggregation was 6% (inactive). The results for the nuclei count in test [2] and in test [3] were 98.6% and 103%, respectively. The fluorescence slope in test [4] is -0.416 (inactive). Also, in test [5], the NADPH fluorescence slope was -3e-05 (inactive). Moreover, the slope in [6] is 0.00401 (inactive). Moreover, the molecule was called inactive in [7].
Consider `CCCn1c(=O)c(C(=O)NCc2ccccn2)c(O)c2ccccc21`, for which the cell count in [1] was found to be 345. In addition, the inhibition in test [1] was 4.2% (inactive); in test [3] it was -32.3% (inactive); in test [8], -22.2% (inactive); in [9], -53.3% (inactive). In addition, in [2], the inhibition of aggregation is -20.9% (inactive). For the same molecule, the nuclei count in [2] was determined as 111%; in test [3] it was 108%. The fluorescence slope in test [4] is -0.403 (inactive). Moreover, the NADPH fluorescence slope in test [5] is -9e-05 (inactive). The slope in [6] was 0.00521 (inactive). For the same molecule, in test [7], the result was inactive.
